Bounds are passed on as bounds.

The source of these data is ChEMBL document CHEMBL1687885, “Ethanesulfohydroxamic acid ester prodrugs of nonsteroidal anti-inflammatory drugs (NSAIDs): synthesis, nitric oxide and nitroxyl release, cyclooxygenase inhibition, anti-inflammatory, and ulcerogenicity index studies” (J Med Chem, 2011).

Data set [1] concerns the target T1, Prostaglandin G/H synthase 1 (Ovis aries, UniProt P05979).
T1 sequence (P05979 whole entry): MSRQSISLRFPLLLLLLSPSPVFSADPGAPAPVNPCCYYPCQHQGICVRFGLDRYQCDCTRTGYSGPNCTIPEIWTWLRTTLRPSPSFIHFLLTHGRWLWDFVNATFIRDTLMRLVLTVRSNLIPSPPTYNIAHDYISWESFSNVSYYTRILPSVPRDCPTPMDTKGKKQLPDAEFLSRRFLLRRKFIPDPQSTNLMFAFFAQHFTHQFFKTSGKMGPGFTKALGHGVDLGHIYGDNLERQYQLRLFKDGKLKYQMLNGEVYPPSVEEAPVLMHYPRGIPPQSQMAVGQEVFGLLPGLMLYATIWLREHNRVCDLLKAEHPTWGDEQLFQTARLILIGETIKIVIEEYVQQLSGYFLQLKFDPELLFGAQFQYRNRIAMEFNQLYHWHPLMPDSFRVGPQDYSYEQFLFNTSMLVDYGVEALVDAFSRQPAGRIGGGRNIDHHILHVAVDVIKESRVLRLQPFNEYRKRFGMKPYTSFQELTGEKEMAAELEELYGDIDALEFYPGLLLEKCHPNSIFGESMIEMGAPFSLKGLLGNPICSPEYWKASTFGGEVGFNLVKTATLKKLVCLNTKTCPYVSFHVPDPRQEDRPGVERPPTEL
Briefly: Inhibition of ovine COX-1.

A short description of data set [2]: Chemical stability of the compound in phosphate buffered containg rat serum of pH 7.4 assessed as NO release at 50 uM after 1.5 hr by Griess assay. Conditions: pH 7.4, 1.5 h.
Data set [3] in a line: Induction of HNO release per mol of compound in 0.6 mL MeOH, 0.2 mL of 1 M NaOH and 100 mM glutathione after 24 hr by gas chromatographic analysis. The class given is physicochemical. In a few lines:
(§1)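 Compound 50 mM in MeOH-based solvent containing 100 mM glutathione and 250 mM NaOH (25 mM NaOH for some compounds); headspace N2O sampled at 2 and 24 h by GC with thermal conductivity detection. % HNO from 2 mol HNO per mol N2O; mean of three.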

Data set [4] deals with Rattus norvegicus. Briefly: Antiinflammatory activity in po dosed Sprague-Dawley rat assessed as inhibition of carrageenam-induced paw edema administered 1 hr before carrageenan challenge measured after 3 hrs by Plethysmometer. The class given is functional. Conditions: read-out: ID50 (the source's name). Put shortly: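 Male Sprague-Dawley rats (160-180 g), three per group; compounds suspended in water with 1% methyl cellulose given orally at no fewer than three doses (2.8-112 mg/kg range) 1 h before subplantar injection of 0.05 mL 1% carrageenan in 0.9% NaCl into right hind paw. Vehicle-only controls. Paw volume measured by plethysmometer at 0 and 3 h; ID50 from dose-response curve.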

A short description of data set [5]: Chemical stability of the compound in phosphate buffered saline of pH 7.4 assessed as NO release at 50 uM after 1.5 hr by Griess assay. Conditions: buffer, pH 7.4, 1.5 h.
Data set [6] in a line: Induction of HNO release per mol of compound in 0.6 mL MeOH and 0.2 mL of 700 mM Tris buffer solution after 2 hr by gas chromatographic analysis.
Data set [7] relates to Rattus norvegicus. The data set is described as follows: Ulcerogenic activity in 12 fasting Sprague-Dawley rat assessed as ulcer index at 80 umol/kg, po measured after 6 hrs by magnifier lenses. The class given is toxicity, organism-based. As to conditions: in vivo. In a few lines:
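Rats fasted (water allowed) 12 h, then given 80 μmol/kg orally suspended in 1.7 mL 1% methylcellulose; vehicle controls. After 6 h, CO2 euthanasia; stomachs opened along greater curvature, rinsed, ulcers counted and measured with magnifier lenses. UI = summed ulcer length (mm) per stomach averaged over n = 3 per group.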

A short description of data set [8]: Induction of HNO release per mol of compound in 0.6 mL MeOH and 0.2 mL of 1 M NaOH after 2 hr by gas chromatographic analysis. The class given is physicochemical. Put shortly:
(§2)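 HNO measured indirectly as N2O under anaerobic conditions: compound at 50 mM in 0.6 mL MeOH plus 0.2 mL 1 M NaOH; headspace (0.25 mL) injected at 2 and 24 h onto GC with thermal conductivity detector and Porapak Q column. % based on 2 mol HNO per mol N2O; mean of three experiments.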

Data set [9] in a line: Induction of HNO release per mol of compound in 0.6 mL MeOH, 0.2 mL of 1 M NaOH and 100 mM glutathione after 2 hr by gas chromatographic analysis. It counts as physicochemical. Put shortly:
as §1

A short description of data set [10]: Induction of HNO release per mol of compound in 0.6 mL MeOH and 0.2 mL of 700 mM Tris buffer solution after 24 hr by gas chromatographic analysis.
The nature of data set [11]: Induction of HNO release per mol of compound in 0.6 mL MeOH and 0.2 mL of 1 M NaOH after 24 hr by gas chromatographic analysis. It counts as physicochemical. Put shortly: as §2
For data set [12], the system named is Rattus norvegicus. The data set is described as follows: Antiinflammatory activity in Sprague-Dawley rat assessed as inhibition of carrageenam-induced paw edema at 100 mg/kg, po administered 1 hr before carrageenan challenge measured after 3 hrs by Plethysmometer. It counts as functional. Put shortly:
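Male Sprague-Dawley rats (160-180 g), three per group, received the test compound orally as a suspension in water with 1% methyl cellulose. One hour later, 0.05 mL of 1% carrageenan in 0.9% NaCl was injected subcutaneously into the right hind paw plantar skin. Controls received vehicle alone. Paw volume was read at 0 and 3 h, and % inhibition was reported with SEM (n = 3).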

The test system of data set [13] is Rattus norvegicus. The data set is described as follows: Antiinflammatory activity in Sprague-Dawley rat assessed as inhibition of carrageenam-induced paw edema at 327 umol/kg, po administered 1 hr before carrageenan challenge measured after 3 hrs by Plethysmometer. The class given is functional. In a few lines:
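Male Sprague-Dawley rats (160-180 g), three per group. Test agent was suspended in water with 1% methylcellulose and given orally 1 h before 0.05 mL 1% carrageenan in 0.9% NaCl was injected subcutaneously under the plantar skin of the right hind paw. Controls received vehicle only. Paw volume was measured at 0 and 3 h by plethysmometer. Result is % inhibition of inflammation, n = 3, with SEM.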

Broadly, the IC50 is the concentration that gives 50% inhibition. As for `COc1ccc2c(c1)c(CC(=O)OCCS(=O)(=O)NO)c(C)n2C(=O)c1ccc(Cl)cc1`, the half-maximal inhibitory concentration (IC50) in [1] was found to be 77.7 µM. Besides, the Activity stood at 3.2% in [2]; 1% in data set [3]; 44.5% in data set [5]; 0% in data set [6]; 20% in data set [8]; 1% in [9]. The Activity is listed as 0% in data set [10] and 1% in data set [11]. Further, the ED50 with Rattus norvegicus [4] worked out at 19.1 µmol/kg. In the data set on Rattus norvegicus [7], the UI was 0.
Regarding `COc1ccc2cc([C@H](C)C(=O)OCCS(=O)(=O)NO)ccc2c1`, in data set [1], the IC50 is 4.5 µM. In addition, the Activity in data set [2] was determined as 1.3%; in [3] it was 4%; in data set [5], 52.9%; in data set [6] it was 0%; in data set [8], 24%; in data set [9] it was 2%. Further, the results for the Activity in [10] and in [11] were 0% and 23%, respectively. In addition, the ED50 with Rattus norvegicus [4] is 11.8 µmol/kg.
In general, inhibition in vivo refers to the change of the read-out against control, counted positive when it falls. Take `O=C(Cc1ccccc1)OCCS(=O)(=O)NO`: the half-inhibitory concentration (IC50) in data set [1] is over 100 µM. The Activity in data set [2] was determined as 4.8%; in [3], 7%; in data set [5], 54.3%; in data set [6], 0%; in data set [8] it was 23%; in [9] it was 0%. Moreover, the Activity turned out to be 0% in data set [10] and 21% in data set [11]. The inhibition in vivo at 100 mg/kg in the data set on Rattus norvegicus [12] was 12.4%.
Regarding `CC(C)Cc1ccc(C(C)C(=O)OCCS(=O)(=O)NO)cc1` (configuration not stated), the midpoint of inhibition in data set [1], the IC50, lay at 1.1 µM. Also, the Activity in data set [2] worked out at 2.1%; in data set [3], 7%; in data set [5], 46.3%; in data set [6], 0%; in data set [8] it was 25%; in data set [9], 0%. In addition, the figures for the Activity in data set [10] and in data set [11] were 0% and 24%, respectively. In the data set on Rattus norvegicus [13], the inhibition in vivo at 327 µmol/kg was 79.5%.
`CONS(=O)(=O)CCOC(=O)C(C)c1ccc(CC(C)C)cc1` (configuration not stated) gave an IC50 in data set [1] of 14.6 µM. The Activity is recorded as 0.9% in data set [2]; 0% in data set [3]; 4.3% in [5]; 0% in data set [6]; 0% in [8]; 0% in [9]. The Activity in [10] and in [11] was 0% each time. In addition, the inhibition in vivo at 327 µmol/kg in the data set with Rattus norvegicus [13] came out at 78.9%.
Turning to `CCS(=O)(=O)NO` [ETHANESULFONYLHYDROXAMIC ACID], the half-inhibitory concentration (IC50) in [1] was over 100 µM. Besides, the Activity in data set [2] is 1.4%; in [3], 0%; in data set [5], 54.5%; in [6], 0%; in data set [8], 24%; in data set [9], 0%. Moreover, the Activity in data set [10] is given as 0%; in data set [11], 7%.
`COc1ccc2c(c1)c(CC(=O)O)c(C)n2C(=O)c1ccc(Cl)cc1` [INDOMETHACIN]: the UI in the data set on Rattus norvegicus [7] came out at 64.5.
On to `COc1ccc2cc([C@H](C)C(=O)O)ccc2c1` [NAPROXEN], for which, in the data set with Rattus norvegicus [4], the ED50 is 29.7 µmol/kg.
